PostGolgi ctrl: growth inhibition of yeast control strain, primary screen, counter-screen for post-Golgi transport modulator project. efflux-deficient yeast background strain, growth absorbance A615, 16 h. 98,000 tested, 5% active. inhibition, % at 10 µM
E coli WT exp: growth inhibitors of wild-type E. coli, primary screen, strain BW25113, expanded library, OD600. OD600 absorbance. growth inhibition, % at 100 µM. 98,000 tested, 0.15% active;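 active = growth inhibition above about 50% at one test dose, limit read from the data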;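 note: growth measured after 20 h incubation at 37 °C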
tolC growth inh: growth inhibitors of E. coli tolC mutant, primary screen, strain BW25113 ΔtolC::kan, 384-well. 65,000 tested, 2.2% active. OD615. growth inhibition, % at 10 µM (by protocol);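 active = growth inhibition at or above a cutoff equal to the mean over every tested compound plus 3 SD, cut at about 60% in these data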;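 note: growth measured after 20 h incubation at 37 °C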
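signal = optical density read at 615 nm | test system = E. coli ΔtolC::kan strain BW25113 | timing = 20 h compound exposure of bacteria at 37 °C | buffer or medium = LB medium plus 50 µg/mL kanamycin | compound dosing = 10 µM final, single dose | evaluation = % inhibition of E. coli growth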
PostGolgi yeast: phenotypic screen on post-Golgi transport, primary screen; post-Golgi transport phenotypic cell assay; inhibition, % at 10 µM; 98,000 tested, 0.9% active; AID 739, 2007;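 note: yeast cells grown in 1536-well plates; yeast grown about 18 h at 30C before absorbance read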
EphB4 ephrin blk: EphB4-ephrin-B2 interaction antagonists, primary screen, biochemical, TNYL-RAW peptide probe, fluorescence polarization. Ephrin type-B receptor 4 (Homo sapiens), P54760. EphB4 LBD / TNYL-RAW-Alexa532 peptide. inhibition, % at 7 µM. 97,000 tested, 0.15% active. AID 720, 2007;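 active = inhibition above the screen-wide mean inhibition plus 3 SD, cut at about 15% in these data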
Target sequence (P54760 whole entry, looked up, the tested form may be a part): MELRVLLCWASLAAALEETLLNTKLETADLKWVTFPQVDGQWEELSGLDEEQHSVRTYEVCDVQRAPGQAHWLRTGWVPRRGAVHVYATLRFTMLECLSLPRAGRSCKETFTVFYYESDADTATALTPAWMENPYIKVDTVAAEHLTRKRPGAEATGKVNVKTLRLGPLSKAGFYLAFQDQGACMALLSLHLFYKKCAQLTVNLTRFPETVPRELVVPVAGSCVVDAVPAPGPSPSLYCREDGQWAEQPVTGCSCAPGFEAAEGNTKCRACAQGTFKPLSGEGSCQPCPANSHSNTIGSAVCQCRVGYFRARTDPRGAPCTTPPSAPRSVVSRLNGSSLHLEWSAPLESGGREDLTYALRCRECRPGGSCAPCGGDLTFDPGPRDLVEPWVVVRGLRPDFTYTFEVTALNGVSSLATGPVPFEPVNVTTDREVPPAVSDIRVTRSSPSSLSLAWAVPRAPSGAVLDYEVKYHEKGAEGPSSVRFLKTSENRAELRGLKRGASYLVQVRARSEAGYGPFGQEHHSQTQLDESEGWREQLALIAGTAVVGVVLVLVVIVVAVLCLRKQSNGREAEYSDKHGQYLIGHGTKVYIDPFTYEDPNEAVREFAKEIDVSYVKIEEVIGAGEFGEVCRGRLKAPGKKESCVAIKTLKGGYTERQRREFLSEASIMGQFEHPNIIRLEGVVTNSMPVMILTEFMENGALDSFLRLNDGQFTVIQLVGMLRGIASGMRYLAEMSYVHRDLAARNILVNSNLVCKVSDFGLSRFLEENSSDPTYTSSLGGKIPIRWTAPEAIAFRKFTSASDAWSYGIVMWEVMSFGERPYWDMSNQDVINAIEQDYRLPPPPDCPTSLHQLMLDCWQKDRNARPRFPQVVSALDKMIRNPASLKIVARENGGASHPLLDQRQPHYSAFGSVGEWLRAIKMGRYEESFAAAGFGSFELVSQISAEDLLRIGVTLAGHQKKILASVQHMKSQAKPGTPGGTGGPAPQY
Each line names hits and unclear results; the compound was inactive in the other large screens. This is a sample that favours compounds with a hit; in the whole collection about 6% have one here. Cut-off read from the data, not from the text of the source, unless noted: active = inhibition above about 30%; inactive = the rest.

CCC(=O)N(Cc1cc2c(C)cc(C)cc2[nH]c1=O)C1CCCCC1	PostGolgi ctrl 47 (no result: tolC growth inh)
COC(=O)c1cn(-c2ccccc2)nc1-c1ccncc1	none (no result: tolC growth inh)
COc1cc(=O)[nH]c(SCc2c(F)c(F)c(F)c(F)c2F)n1	PostGolgi ctrl 53
CC1=C(C(=O)OC2CCCCC2)C(c2ccc(C)o2)C2=C(CC(C)(C)CC2=O)N1 (centres undefined)	none
Cc1c(Cl)cccc1NC(=O)c1nc(C)n(-c2cc(OC(C)C)c(Cl)cc2Cl)n1	PostGolgi ctrl 30.4 (no result: tolC growth inh)
COC(=O)Nc1ccc(S(=O)(=O)N2c3ccccc3CCC2C)cc1 (centres undefined)	PostGolgi ctrl 34.2 (no result: EphB4 ephrin blk)
Oc1ccc(N2CCN(C(c3cccs3)c3nnnn3CCc3ccccc3)CC2)cc1 (centres undefined)	PostGolgi ctrl 35
Clc1cccc(CSc2nnc(-c3c[nH]c4ccccc34)o2)c1	none (no result: tolC growth inh)
CCOC(=O)n1c(=O)n(Cc2ccccc2Cl)c2ccccc21	PostGolgi ctrl 47 (no result: tolC growth inh)
CCOC(=O)c1nnc(-c2ccc(C)cc2)nc1Oc1ccccc1Cl	PostGolgi ctrl 47 (no result: tolC growth inh)
Cc1cccc(C(=O)NNC2=C(C(=O)C(F)(F)F)CCC2)c1O	none (no result: tolC growth inh)
CCOC(=O)C1CN(S(=O)(=O)c2ccc(OC)cc2)c2cc(S(=O)(=O)CC)ccc2O1 (centres undefined)	none (no result: tolC growth inh)
Brc1ccc2c(c1)C(c1ccc(N3CCOCC3)cc1)=NNC(c1cccs1)=N2	none (no result: tolC growth inh)
CSc1ccc(S(=O)(=O)Nc2ccc(N3CCOCC3)c(Cl)c2)cc1	tolC growth inh 100.0
CC(C)Sc1oc(-c2ccco2)nc1S(=O)(=O)c1ccccc1	PostGolgi ctrl 41
COc1ccccc1-c1nnc(NC(=O)c2ccc(S(=O)(=O)N(C)Cc3ccccc3)cc2)o1	tolC growth inh 95
CN(C)c1ccc(-c2nn3c(-c4ccncc4)nnc3s2)cc1	tolC growth inh 84 (no result: PostGolgi ctrl, E coli WT exp, PostGolgi yeast, EphB4 ephrin blk)
Nc1ccc(-c2nc3c(Cl)c(N)ccc3[nH]2)cc1	PostGolgi ctrl 33
CCCC(=O)Nc1cc(-c2nn(C)c(=O)c3ccccc23)ccc1N1CCCCC1	none (no result: PostGolgi ctrl, E coli WT exp, PostGolgi yeast)
CCOC(=O)CCCn1nc(C)n2c(cc3sccc32)c1=O	none (no result: PostGolgi ctrl, E coli WT exp, PostGolgi yeast)
CCCCCOc1ccc(CN2CCOCC2)cc1Cl	PostGolgi ctrl 55.3, PostGolgi yeast 95.4 (no result: EphB4 ephrin blk)
CC(C)(C)c1cc(NC(=O)COc2ccc(Br)cc2)n(-c2ccccc2)n1	PostGolgi ctrl 36.5 (no result: tolC growth inh)
c1ccc(Nc2nc(N3CCOCC3)nc(N3CCOCC3)n2)cc1	PostGolgi ctrl 32
CCOC(=O)C1=C(Cc2ccc(F)cc2)C(=O)c2ccccc2C1=O	none (no result: tolC growth inh)
COc1ccc(Cl)cc1N1Cc2ccccc2C1	PostGolgi ctrl 32 (no result: tolC growth inh)
O=C(Nc1cnn(Cc2ccc(Cl)cc2Cl)c1)c1cc(-c2cccs2)on1	none
COC(=O)c1ccccc1NC1CC(=O)N(c2c(C)cccc2C)C1=O (centres undefined)	none (no result: tolC growth inh)
CC1(C)CC(=O)C2=C(C1)N(Cc1cccnc1)C(=O)C2(NC(=O)c1ccc(F)cc1)C(F)(F)F (centres undefined)	none (no result: tolC growth inh)
COC(=O)c1cc(Br)c(=O)n(-c2cccc(F)c2)c1	none (no result: tolC growth inh)
Cc1c(NC(=O)OCCNC(=O)COc2c(Cl)cccc2Cl)sc(=S)n1C	none (no result: tolC growth inh)
CCCCn1c(=O)n(Cc2cccc(F)c2)c(=O)c2c1ncn2Cc1ccco1	PostGolgi ctrl 39.1, tolC growth inh 64.9
CCOC(=O)C1CCCN(c2cc(C)nc3cc(-c4ccc(Cl)cc4)nn23)C1 (centres undefined)	none (no result: PostGolgi ctrl, E coli WT exp, tolC growth inh, PostGolgi yeast)
CC(/C=N/NC(=O)c1ccc(Br)cc1)=C\c1ccccc1	none (no result: tolC growth inh)
CCOC(=O)n1c(=O)n(Cc2ccc(Cl)cc2Cl)c2ccccc21	PostGolgi ctrl 34 (no result: tolC growth inh)
Cc1ccccc1NC(=O)c1c(-c2ccccc2)noc1C	none
CC1CCCCN1C(=O)CSc1ccc(-c2ccc(F)cc2)nn1 (centres undefined)	PostGolgi ctrl 45
CCOc1cc(CNC(C)(C)CO)cc(Br)c1OCc1ccc(Cl)cc1Cl	PostGolgi ctrl 91 (no result: tolC growth inh)
CN(c1cccc(NC(=O)CN(c2ccc(C34CC5CC(CC(C5)C3)C4)cc2)S(C)(=O)=O)c1)S(C)(=O)=O	none (no result: tolC growth inh)
C/C(CCc1ccc2c(c1)OCO2)=N\N=C(/N)SC1CC(=O)N(c2ccccc2F)C1=O (centres undefined)	none (no result: tolC growth inh)
Cc1onc(-c2ccccc2)c1C(=O)Nc1cc(C(F)(F)F)ccc1N1CCOCC1	PostGolgi ctrl 43
COc1cccc(/C=N/NC(=O)c2nc(-c3ccccc3)cc(-c3ccccc3)n2)c1	none (no result: tolC growth inh)
Cc1cc(C)nc(NC(=O)CSc2nn(C)c(=S)s2)n1	PostGolgi yeast 40
FC(F)(F)c1cc(-c2ccccc2)nc(NCC2CCCO2)n1 (centres undefined)	none
O=S(=O)(N1CCCCC1)N1CCN(c2ccc(F)cc2)CC1	none
CC(C)(C)c1ccc(-c2nnc3sc(-c4ccccn4)nn23)cc1	PostGolgi ctrl 35
Cc1ccccc1NC(=O)Cc1nc(CSc2nnc(-c3ccc4c(c3)OCO4)o2)cs1	none (no result: tolC growth inh)
CC(C)Cn1c(N)c(C(=O)COC(=O)CC23CC4CC(CC(C4)C2)C3)c(=O)n(C)c1=O	none (no result: tolC growth inh)
O=C1NC(=Nc2cccc(Cl)c2)SC1Cc1cccc(Cl)c1Cl (centres undefined)	PostGolgi ctrl 48 (no result: tolC growth inh)
CC(=O)c1ccc(NC(=O)C2(c3ccccc3)CCOCC2)cc1	none (no result: tolC growth inh)
CCC(Oc1ccccc1)C(=O)Nc1nc2c(s1)C(=O)CC(C)(C)C2 (centres undefined)	none (no result: tolC growth inh)
CC(C)C(=O)N(Cc1cc2ccccc2[nH]c1=O)C(C)C	none
CC(Oc1ccccc1Br)C(=O)N1CCc2ccccc21 (centres undefined)	tolC growth inh 69
COC(=O)c1ccccc1NC(=S)NC(=O)COc1ccc(C)cc1	none (no result: PostGolgi ctrl, E coli WT exp, tolC growth inh, PostGolgi yeast)
CCOc1ccccc1C(=O)N1CCOCC1	none (no result: tolC growth inh)
NC(=O)CSc1nc(O)cc(=O)n1-c1ccccc1	none
COc1ccccc1NC(=O)C(C)NS(=O)(=O)c1ccccc1 (centres undefined)	none
CC(C)COc1ccc(C(=O)CCN2CCCCC2)cc1	PostGolgi ctrl 44
COC(=O)C(O)(CC(=O)Nc1cc(Cl)ccc1Cl)C(F)(F)F (centres undefined)	none (no result: PostGolgi ctrl, E coli WT exp, tolC growth inh, PostGolgi yeast)
Cc1cc(C)c(S(C)(=O)=O)c(Oc2ccc(C(C)(C)C)cc2)n1	none (no result: tolC growth inh)
CN1c2ccccc2-c2nc3ccccc3n2C1c1ccccn1 (centres undefined)	none
CCOC(=O)c1c(NS(=O)(=O)c2cccc(OC)c2)sc2c1CCC2	tolC growth inh 78.6
CCCS(=O)(=O)N1CCN(C(=O)c2cccc(OC)c2)CC1	none
CCOC(=O)c1c(N)sc(C(O)(C(F)(F)F)C(F)(F)F)c1-c1ccc(Cl)cc1	PostGolgi ctrl 72 (no result: tolC growth inh)
CCc1ccccc1NC(=O)/C(=C/c1ccco1)c1ccccc1	PostGolgi ctrl 35 (no result: tolC growth inh)
O=C(CN1CCN(c2ccc(F)cc2)CC1)Nc1cc(C(F)(F)F)ccc1Cl	PostGolgi ctrl 48
O=C(Nc1cc(Oc2ccccc2)cc([N+](=O)[O-])c1)C12CC3CC(C1)CC(n1cnc(Cl)n1)(C3)C2	none (no result: tolC growth inh)
COc1ccc(Cn2c(/C=C/c3ccccc3)nc3ccccc32)cc1	PostGolgi ctrl 43 (no result: tolC growth inh)
COc1ccc(Cl)cc1N1C(=O)/C(=C\c2sccc2C)N=C1SCC(=O)NC1CC1	none (no result: tolC growth inh)
CCCC(c1nnnn1C1CCCCC1)N1CCN(c2ncccn2)CC1 (centres undefined)	PostGolgi ctrl 36.5
CC1=C(C(=O)OC2CCCC2)C(c2ccc(C)o2)C2=C(CC(c3cccs3)CC2=O)N1 (centres undefined)	tolC growth inh 65

Bioassay records as filed in PubChem.
